This is an account of results in PMC8829933 (ACS Omega, 2022).

For orientation: IC50 means the concentration that gives 50% inhibition. Low readings indicate inhibition by little substance, high ones a need for much substance.

SMILES strings stand for the structures. Bounds are passed on as bounds.

Assay [1] has as its target HIV-1 IN (WT) (Human immunodeficiency virus type 1 group M subtype B, UniProt P12497). As to the kind of experiment: HTRF-based integration assay of IN catalytic activity. Type of assay: biochemical. The essentials:
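Full-length HIV-1 IN and LEDGF/p75 cofactor (6xHis- and Flag-tagged, expressed in E. coli BL21(DE3)) catalyse integration of donor viral DNA, 5′-Cy5-labelled, into acceptor target DNA, 5′-biotinylated and bound by streptavidin-europium. The integration product is read as time-resolved FRET between the two fluorophores, with test compound present.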
In general terms: TR-FRET usually uses a lanthanide donor and a delayed reading to cut background.

For assay [2], the target named is HIV-1 IN A128T (Human immunodeficiency virus type 1 group M subtype B, UniProt P12497, A1275T). The assay can be described thus: HTRF-based integration assay against drug-resistant IN. Format: biochemical.
In assay [3] the target is HIV-1 IN H171T (Human immunodeficiency virus type 1 group M subtype B, UniProt P12497, H1318T). The assay is described as above. Format: biochemical.
The target of assay [4] is HIV-1 IN G140S/Q148H (Human immunodeficiency virus type 1 group M subtype B, UniProt P12497, G1287S/Q1295H). The assay is described as above. Type of assay: biochemical.
The test system of assay [5] is HIV-1. Conditions: reported in the literature; ref [30],[41],[58],[60]−[69]; cited from earlier work.

Consider `CC(C)(C)OC(=O)N1CCC(C(=O)N[C@@H](Cc2ccc3ccccc3c2)C(=O)O)(c2ccccc2)CC1` [Compound 14e], for which the IC50 in assay [1] (IC50, inhibitory activity against IN, Table 2, WT IN) was found to be 90.4 ± 4.72 µM; in assay [2], 86.8 ± 2.98 µM; in assay [3] it was 114 ± 9.79 µM; in assay [4] it was 103 ± 3.12 µM. Moreover, the “fold higher potency than compound 12” value in assay [1] (IN catalytic activity in vitro, relative to 12) is listed as “fourfold”.

In the case of `Cc1nc2c(c(C)c(C)n2Cc2cnn(C)c2)c(-c2ccc(Cl)cc2)c1[C@H](OC(C)(C)C)C(=O)O` [STP0404], the “selectivity against HIV-1 (therapeutic index)” value in assay [5] was > 24,000.
